Among the data in ChEMBL document CHEMBL1134664, “Influence of polyamine architecture on the transport and topoisomerase II inhibitory properties of polyamine DNA-intercalator conjugates” (J Med Chem, 2001) are IC50 values, retold here.

What is called IC50 is the point on the concentration scale where inhibition reaches its midpoint. Higher therefore signals weaker potency in that assay.

Test [1] relates to L1210. Description: Cytotoxicity against murine leukemia (L1210) cells was determined at 47h. The class given is functional, cell-based. The following applies: Mus musculus, L1210, 47 h. The procedure, abridged:
(§1)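 L1210 murine leukemia cells in early to mid log phase (under 5% trypan blue positive before the start) were grown at 37 °C in 5% CO2 in 96-well plates with increasing drug concentrations for the stated time. A methotrexate positive control was included in every trial. Viability was read by colorimetric NAD(P)H-dependent formazan production, and the IC50 was taken from this.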

Test [2] concerns L1210. Description: Cytotoxicity against murine leukemia (L1210) cells was determined at 94h. To be noted: Mus musculus, L1210, 94 h. It counts as functional, cell-based. The procedure, abridged: as §1

Regarding `NCCCN(CCCCCNCc1c2ccccc2cc2ccccc12)CCCCN(CCCN)CCCCCNCc1c2ccccc2cc2ccccc12`, the IC50 in test [1] was 18 µM; in test [2], 25 µM.

For the molecule `NCCCN(CCCCNCc1c2ccccc2cc2ccccc12)CCCCN(CCCN)CCCCNCc1c2ccccc2cc2ccccc12`, the IC50 in test [1] was 44 µM; in test [2] it was 61 µM.

On to `NCCCCN(CCCN)CCCCNc1c2ccccc2nc2ccccc12`, for which the figures for the IC50 in test [1] and in test [2] were 75 µM and 55 µM, respectively.

`NCCCCN(CCCN)CCCCCNc1c2ccccc2nc2ccccc12`: the IC50 in test [1] and in test [2] was over 100 µM throughout.

For the molecule `NCCCN(CCCCCNc1c2ccccc2nc2ccccc12)CCCCN(CCCN)CCCCCNc1c2ccccc2nc2ccccc12`, the IC50 in test [1] is 17 µM; in test [2], 23 µM.

Take `CCCCNc1c2ccccc2nc2ccccc12`: the IC50 in test [1] and in test [2] was 2 µM throughout.

Turning to `NCCCN(CCCCNc1c2ccccc2nc2ccccc12)CCCCN(CCCN)CCCCNc1c2ccccc2nc2ccccc12`, the IC50 was determined as 40 µM in test [1] and 74 µM in test [2].

Take `NCCCNCCCCN(CCCN)CCCCNc1ccnc2cc(Cl)ccc12`: the IC50 in test [1] and in test [2] was over 100 µM in each case.

Consider `NCCCNCCCCN(CCCN)CCCCNc1c2ccccc2nc2ccccc12`, for which the IC50 amounted to 23 µM in test [1] and 17 µM in test [2].

In the case of `NCCCCN(CCCN)CCCCNCc1c2ccccc2cc2ccccc12`, the IC50 was 13 µM in test [1] and 6 µM in test [2].

Regarding `NCCCCN(CCCN)CCCCCNCc1c2ccccc2cc2ccccc12`, the figures for the IC50 in test [1] and in test [2] were 7 µM and 5 µM, respectively.
